One experiment deals with Tubulin (Homo sapiens) (UniProt P68371+Q9H4B7+P0DPH7+P68366+Q13509+Q71U36+P04350+Q3ZCM7+P07437+P68363+Q9BQE3+Q6PEY2+Q13885+Q9BVA1+Q9BUF5). Description: Induction of GTP-tubulin polymerization. It counts as protein-complex assay. The method in brief:
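ED50 for induction of tubulin assembly, read by light scattering at 350 nm or by fluorescence in a 96-well format. GTP-tubulin was used unless otherwise stated. Some samples were run with GDP-tubulin and normalized to the GTP-tubulin scale. Some values are single determinations.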

Experiment [1] deals with 1A9. In words: Inhibition of growth in 1A9 cell line after 72 hrs. It counts as functional, cell-based. As to conditions: Homo sapiens, 1A9, 72 h.
Experiment [2] concerns 1A9. Description: Relative resistance, IC50 for 1A9-A8 A8 T-beta-274I mutant/IC50 for 1A9. It counts as functional, Homo sapiens.
The subject of a further experiment is A2780. In words: Cytotoxicity against A2780 cell line. Particulars: Homo sapiens. It counts as cell-based.
The nature of experiment [3]: Inhibition of growth in epothilone A resistant 1A9-A8 T-beta-274I mutant cell line after 72 hrs by SRB assay. It counts as functional, cell-based. As to conditions: Homo sapiens, 1A9, 72 h. A general note: In SRB staining, fixed cells bind dye roughly in proportion to their protein.
The test system of another experiment is PC-3. In words: Cytotoxicity against PC3 cell line by MTT assay. It counts as cell-based. Particulars: Homo sapiens. Background: Tetrazolium dyes change colour on reduction, which living cells bring about.
The test system of experiment [4] is 1A9/ptx-10. In words: Inhibition of growth in paclitaxel resistant 1A9-PTX10 F-beta-270V mutant cell line after 72 hrs by SRB assay. It is filed as functional, cell-based. Particulars: Homo sapiens, 1A9/ptx-10, 72 h.
For experiment [5], the system named is 1A9/ptx-10. Description: Relative resistance, IC50 for 1A9-PTX10 F-beta-270V mutant/IC50 for 1A9. It counts as functional, Homo sapiens.

Each structure is given as a SMILES string.

We go through ten molecules from ChEMBL document CHEMBL1141391 (J Med Chem, 2007).

What is called IC50 is the concentration that inhibits the measured activity by half. Higher therefore signals lower potency. `CC(=O)O[C@H]1C(=O)[C@@]2(C)[C@@H]3[C@H](OC(=O)c4ccccc4)[C@]4(O)C[C@H](OC(=O)[C@H](O)[C@@H](NC(=O)c5ccccc5)c5ccccc5OCCCC(=O)O[C@]35CO[C@@H]5C[C@@H]2O)C(C)=C1C4(C)C`: the ED50 on Tubulin (Homo sapiens) came to 830 nM. The half-inhibitory concentration (IC50) with 1A9 [1] stood at 18.9 nM; in the experiment with A2780 it was 18.5 nM; in experiment [3], 66.5 nM; with PC-3, 50 nM; in the experiment with 1A9/ptx-10 [4] it was 35.9 nM. For the same molecule, the entries for the “Ratio IC50” value in the experiment on 1A9 [2] and in the experiment on 1A9/ptx-10 [5] were 3.5 and 1.8, respectively.
Turning to `CC(=O)O[C@H]1C(=O)[C@@]2(C)[C@@H]3[C@H](OC(=O)c4ccccc4)[C@]4(O)C[C@H](OC(=O)[C@H](O)[C@@H](NC(=O)c5ccccc5)c5ccccc5OC/C=C\C(=O)O[C@]35CO[C@@H]5C[C@@H]2O)C(C)=C1C4(C)C`, the ED50 at Tubulin (Homo sapiens) was found to be 280 nM. The IC50 with 1A9 [1] stood at 7 nM; with A2780, 14.5 nM; in experiment [3] it was 26.5 nM; in the experiment on PC-3, 15 nM; with 1A9/ptx-10 [4], 126 nM. The “Ratio IC50” value in the experiment on 1A9 [2] worked out at 3.8; in the experiment with 1A9/ptx-10 [5] it was 17.
The molecule `CC(=O)O[C@H]1C(=O)[C@@]2(C)[C@H]([C@H](OC(=O)c3ccccc3)[C@]3(O)C[C@H](OC(=O)[C@H](O)[C@@H](NC(=O)c4ccccc4)c4ccccc4)C(C)=C1C3(C)C)[C@]1(OC(C)=O)CO[C@@H]1C[C@@H]2O` [PACLITAXEL] displayed an ED50 on Tubulin (Homo sapiens) of 500 nM. In addition, the IC50 came to 4.8 nM with 1A9 [1], 21.5 nM in experiment [3], 5 nM in the experiment with PC-3 and 157 nM in the experiment on 1A9/ptx-10 [4].
At Tubulin (Homo sapiens), `CC(=O)O[C@H]1C(=O)[C@@]2(C)[C@@H]3[C@H](OC(=O)c4ccccc4)[C@]4(O)C[C@H](OC(=O)[C@H](O)[C@@H](NC(=O)c5ccccc5)c5cccc(c5)/C=C/CCC(=O)O[C@]35CO[C@@H]5C[C@@H]2O)C(C)=C1C4(C)C` had an ED50 of 1600 nM. Further, the half-inhibitory concentration (IC50) was 12.9 nM in the experiment with 1A9 [1]; 680 nM in the experiment on A2780; over 300 nM in experiment [3]; 34 nM in the experiment on PC-3; 157 nM with 1A9/ptx-10 [4]. Also, the “Ratio IC50” value with 1A9 [2] was over 23; in the experiment with 1A9/ptx-10 [5], 21.
Molecule `C=CCCC(=O)O[C@@]12CO[C@@H]1C[C@H](O)[C@@]1(C)C(=O)[C@H](OC(C)=O)C3=C(C)[C@@H](OC(=O)[C@H](O)[C@@H](NC(=O)c4ccccc4)c4cccc(C=C)c4)C[C@@](O)([C@@H](OC(=O)c4ccccc4)[C@H]21)C3(C)C` showed an ED50 on Tubulin (Homo sapiens) of 490 nM. In addition, the IC50 in the experiment with 1A9 [1] stood at 13.7 nM; in the experiment with A2780 it was 350 nM; in experiment [3], 137 nM; in the experiment with PC-3 it was 55 nM; in the experiment with 1A9/ptx-10 [4], 42 nM. The “Ratio IC50” value with 1A9 [2] worked out at 10; with 1A9/ptx-10 [5] it was 5.5.
Consider `CC(=O)O[C@H]1C(=O)[C@@]2(C)[C@@H]3[C@H](OC(=O)c4ccccc4)[C@]4(O)C[C@H](OC(=O)[C@H](O)[C@@H](NC(=O)c5ccccc5)c5cccc(c5)OC/C=C/CCC(=O)O[C@]35CO[C@@H]5C[C@@H]2O)C(C)=C1C4(C)C`, for which the IC50 is 24.6 nM in the experiment with 1A9 [1], 650 nM in the experiment with A2780, over 300 nM in experiment [3] and 196 nM with 1A9/ptx-10 [4]. The “Ratio IC50” value in the experiment on 1A9 [2] is recorded as over 12; with 1A9/ptx-10 [5], 6.3.
Take `CC(=O)O[C@H]1C(=O)[C@]2(C)C(O)C[C@H]3OC[C@]34OC(=O)/C=C\Cc3ccccc3[C@H](NC(=O)c3ccccc3)[C@@H](O)C(=O)O[C@H]3C[C@@](O)([C@@H](OC(=O)c5ccccc5)[C@H]42)C(C)(C)C1=C3C` (stereo not given in full): the ED50 at Tubulin (Homo sapiens) is 300 nM. The IC50 in the experiment on 1A9 [1] was determined as 0.32 nM; with A2780, 0.3 nM; in experiment [3], 0.27 nM; in the experiment on PC-3, 2.5 nM; with 1A9/ptx-10 [4], 0.13 nM. The “Ratio IC50” value with 1A9 [2] amounted to 0.84; in the experiment on 1A9/ptx-10 [5], 1.8.
Molecule `CC(=O)O[C@H]1C(=O)[C@@]2(C)[C@@H]3[C@H](OC(=O)c4ccccc4)[C@]4(O)C[C@H](OC(=O)[C@H](O)[C@@H](NC(=O)c5ccccc5)c5ccccc5OCC/C=C/C(=O)O[C@]35CO[C@@H]5C[C@@H]2O)C(C)=C1C4(C)C` returned an ED50 on Tubulin (Homo sapiens) of 670 nM. Besides, the IC50 in the experiment with 1A9 [1] came out at 12.2 nM; in the experiment on A2780 it was 20 nM; in experiment [3] it was 46.4 nM; with PC-3 it was 16 nM; with 1A9/ptx-10 [4], 157 nM. Also, the figures for the “Ratio IC50” value with 1A9 [2] and in the experiment on 1A9/ptx-10 [5] were 3.8 and 9.2, respectively.
`CC(=O)O[C@H]1C(=O)[C@@]2(C)[C@@H]3[C@H](OC(=O)c4ccccc4)[C@]4(O)C[C@H](OC(=O)[C@H](O)[C@@H](NC(=O)c5ccccc5)c5ccccc5CCCC(=O)O[C@]35CO[C@@H]5C[C@@H]2O)C(C)=C1C4(C)C`: the ED50 on Tubulin (Homo sapiens) worked out at 210 nM. In addition, the IC50 with 1A9 [1] amounted to 0.07 nM; in the experiment with A2780 it was 0.5 nM; in experiment [3], 0.44 nM; in the experiment with PC-3 it was 2.4 nM; in the experiment on 1A9/ptx-10 [4], 1.03 nM. Besides, the “Ratio IC50” value in the experiment with 1A9 [2] was 6.3; with 1A9/ptx-10 [5], 12.
Consider `C=CCCC(=O)O[C@@]12CO[C@@H]1C[C@H](O)[C@@]1(C)C(=O)[C@H](OC(C)=O)C3=C(C)[C@@H](OC(=O)[C@H](O)[C@@H](NC(=O)c4ccccc4)c4ccccc4OCC=C)C[C@@](O)([C@@H](OC(=O)c4ccccc4)[C@H]21)C3(C)C`, for which the ED50 on Tubulin (Homo sapiens) is 420 nM. Also, the half-maximal inhibitory concentration (IC50) with 1A9 [1] is 1.8 nM; with A2780, 770 nM; in experiment [3], 148 nM; with PC-3 it was 128 nM; with 1A9/ptx-10 [4], 65 nM. Besides, the entries for the “Ratio IC50” value in the experiment on 1A9 [2] and in the experiment with 1A9/ptx-10 [5] were 82 and 18, respectively.
